From PubChem
GSIS activator: GLuc luminescence reporter in INS-1E cells, primary screen for activators of glucose-dependent secretion of insulin; actives 0.61% (n = 370,000); INS-1E GLuc reporter insulin secretion, 2-3 h; activation, % at 16.6 µM; AID 743287;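 active = lowest replicate activation of at least 40%, so every replicate reaches that level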
GSK3 alpha inh: human GSK-3 alpha kinase inhibition; P49840; ADP-Glo luminescence, 60 min; inhibition, % at 10 µM; actives 0.1% (n = 320,000);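 active = more than half of replicates show inhibition above 20%; inconclusive = some but at most half of replicates above 20% inhibition; inactive = no replicate shows inhibition above 20%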;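 note: GST-tagged GSK-3 alpha with peptide substrate and 25 µM ATP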
Target sequence (P49840 whole entry, looked up): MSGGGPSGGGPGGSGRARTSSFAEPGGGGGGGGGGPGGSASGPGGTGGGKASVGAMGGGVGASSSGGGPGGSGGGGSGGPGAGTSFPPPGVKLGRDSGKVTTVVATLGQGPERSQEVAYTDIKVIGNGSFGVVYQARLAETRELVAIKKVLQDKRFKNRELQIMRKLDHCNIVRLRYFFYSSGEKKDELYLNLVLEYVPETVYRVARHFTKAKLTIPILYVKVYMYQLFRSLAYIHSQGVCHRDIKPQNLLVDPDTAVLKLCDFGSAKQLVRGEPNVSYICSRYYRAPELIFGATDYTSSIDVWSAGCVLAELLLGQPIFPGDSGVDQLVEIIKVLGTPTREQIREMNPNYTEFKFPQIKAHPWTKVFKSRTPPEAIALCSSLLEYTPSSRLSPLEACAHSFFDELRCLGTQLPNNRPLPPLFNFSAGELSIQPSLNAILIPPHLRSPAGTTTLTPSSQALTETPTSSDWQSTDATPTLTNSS
CDK5 inh: inhibitors of human CDK5/p35 kinase; Q00535+Q15078; actives 0.01% (n = 330,000); Recombinant CDK5/p35, ADP-Glo luminescence, 60 min; AID 488839; inhibition, % at 10 µM;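 active = highest replicate inhibition of at least 50% and at least 75% of replicates reaching 50%; inconclusive = only one of the two criteria met; inactive = both criteria failed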
STK33 inh: blocks human STK33 kinase activity. Q9BYT3. inhibition, % at 10 µM. AID 2661. purified STK33, MBP phosphorylation, ADP-Glo luminescence. actives 0.073% (n = 320,000);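 active = inhibition at or above 25%, using the most active replicate where run in duplicate; inactive = inhibition below 25%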
GSK3B inh: inhibitors of human GSK3beta kinase. GST-GSK3beta kinase, ADP-Glo luminescence, 60 min; stronger effect = lower value. activity score (negative = inhibition), % at 10 µM. actives 0.038% (n = 300,000). AID 2097;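 active = more than half of replicate wells score below -50%, meaning over 50% inhibition versus plate controls; inconclusive = some replicates but at most half score below -50%; inactive = no replicate scores below -50%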
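Test system: GST-fused GSK3beta enzyme, cell-free | Quantity: 1.6 ng GST-GSK3beta enzyme per well | Reagent: 25 µM ATP with peptide substrate | Schedule: 60 min enzyme reaction, room temperature | Signal: Luminescent ADP-Glo measurement of ADP formed | Read-out basis: Score relative to plate controls | Control set: DMSO and 20 µM GW8510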
HIV Env fusion: blocks HIV Env-driven cell-cell fusion; HeLa-JRFL Env/CEM21 cell fusion, luciferase; inhibition, % at 12.3 µM; actives 1.1% (n = 360,000);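 active = mean replicate inhibition score of at least 50 and every replicate individually at or above 50; inconclusive = only one of the two criteria met; inactive = mean below 50 and not all replicates reaching 50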
A number is an active result; [ ] = remark or other dose. A selection: hits, their analogues and other compounds. The true share with any hit is near 1.4%.

CO[C@@H]1CN(C)C(=O)c2cc(NC(=O)C3CCC3)ccc2OC[C@H](C)N(Cc2ccccn2)C[C@@H]1C was read as GSIS activator inactive and HIV Env fusion inactive.
`COc1cc2c(cc1OC)C(=O)N1[C@H]3c4ccccc4OC[C@@H]3[C@H](c3ccccc3)[C@]1(C)C(=O)N2` gave GSIS activator inactive, GSK3 alpha inh inactive, CDK5 inh inactive, STK33 inh inactive and HIV Env fusion 66.
For C[C@@H]1CN([C@@H](C)CO)S(=O)(=O)c2ccc(C3=CCCC3)cc2O[C@H]1CN(C)C(=O)c1ccccc1 the results were GSIS activator inactive and HIV Env fusion inactive.
For Cc1cccc(C)c1NC(=O)C(c1ccc(C#N)cc1)n1c(=O)c(-c2cc3ccccc3[nH]2)nc2ccccc21 (configuration not stated) the results were GSIS activator inactive and HIV Env fusion 75.
`CCCCOc1ccc(C(=O)Nc2ccc(OCC(=O)N3CCOCC3)cc2)cc1` gave GSIS activator inactive, GSK3 alpha inh inactive, CDK5 inh inactive, STK33 inh inactive and GSK3B inh inactive.
For N#Cc1ccc(CN2CCN(C(=O)CNC(=O)Cc3cccc4ccccc34)CC2)cc1 the results were GSIS activator inactive, CDK5 inh inactive and HIV Env fusion 71.
`O=C(C[C@@H]1C=C[C@H](NC(=O)CCN2CCCCC2)[C@H](CO)O1)Nc1ccccc1` gave GSIS activator inactive and HIV Env fusion inactive.
For CC(=O)N(C)C[C@@H]1Oc2cc(Br)ccc2S(=O)(=O)N([C@H](C)CO)C[C@H]1C the results were GSIS activator inactive and HIV Env fusion inactive.
O=C(Nc1ccccc1)c1cccc(N2C(=O)C3C4C=CC(C5CC45)C3C2=O)c1 (configuration not stated) was read as GSIS activator inactive, GSK3 alpha inh inactive, CDK5 inh inactive, STK33 inh inactive, GSK3B inh inactive and HIV Env fusion inactive.
`COc1ccc(-c2nnn(Cc3nc(N)nc(N4CCOCC4)n3)n2)cc1OC` gave GSIS activator 96, GSK3 alpha inh inactive, CDK5 inh inactive and STK33 inh inactive.
COc1cc2c(cc1[N+](=O)[O-])n(C(C)C)c(=O)n2C(C)C was read as GSIS activator 58, GSK3 alpha inh inactive, CDK5 inh inactive, STK33 inh inactive, GSK3B inh inactive and HIV Env fusion inactive.
For Cc1cc(C)n(CC(=O)n2c(C)c(C)c3ccccc32)n1 the results were GSK3 alpha inh inactive, CDK5 inh inactive, STK33 inh inactive and GSK3B inh inactive.
C=CCN=C1NC(c2ccc(F)cc2)C(C(=O)OC)=C(C)N1C (configuration not stated) was read as GSIS activator inactive and HIV Env fusion inactive.
For CO[C@H]1CN(C)C(=O)c2cc(NC(=O)CC(F)(F)F)ccc2OC[C@@H](C)N(C(=O)C2CCOCC2)C[C@@H]1C the results were GSIS activator inactive.
`COc1ccc2c3c(n(C)c2c1)[C@@H](CO)N(C(=O)C1CCOCC1)CC31CCN(Cc2cccc(F)c2)CC1` gave GSIS activator inactive and HIV Env fusion 70[16.7 µM].
For O=C(c1cccnc1)N1C[C@@H]2[C@H](c3ccccc31)[C@H](CO)N2C(=O)Nc1ccccc1Cl the results were GSIS activator inactive.
Screening Cn1c(CN2CCCCC2)nc2cc(NC(=O)c3cccc(Br)c3)ccc21 returned GSK3 alpha inh inactive, CDK5 inh inactive, STK33 inh inactive, GSK3B inh inactive and HIV Env fusion 67.1.
For Cc1ccc(NC(=O)CN2C(=O)N/C(=C/c3ccc(C)s3)C2=O)cc1 the results were GSIS activator 98.9, GSK3 alpha inh inactive, CDK5 inh inactive, STK33 inh inactive, GSK3B inh inactive and HIV Env fusion inactive.
